Reference: ChEMBL document CHEMBL3271948, “Irreversible enzyme inhibitors. 200. Active-site-directed inhibitors of deoxycytidine kinase” (J Med Chem, 1977)
In brackets after ≈: the same amount, converted by molar mass. Activity calls are given as the source filed them. No cut-off for these calls is given here.

Columns and labels:
[1] = target: Deoxycytidine kinase (Rattus norvegicus) (UniProt P48769); assay: (§1) Irreversible inhibition of Walker 256 rat tumor deoxycytidine kinase by [3H]deoxycytidine binding assay
In short: (§2)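 Enzyme came from the 0–45% (NH4)2SO4 fraction of Walker 256 rat tumor, treated with 1 M HOAc. The assay contained [3H]deoxycytidine 0.025 mM, ATP 5 mM, MgCl2 5 mM and Tris pH 8.0 buffer 50 mM. Inhibitor was added in DMSO. Phosphorylated product was measured by adsorption to DEAE-cellulose filter disks. Inhibition was expressed as V0/V1, the uninhibited over the inhibited rate.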

Deoxycytidine kinase = Deoxycytidine kinase (Rattus norvegicus, UniProt P48769); assay: as §1; conditions: read-out: I50; in short: as §2
[2] = target: Deoxycytidine kinase (Rattus norvegicus) (UniProt P48769); assay: Irreversible inhibition of Walker 256 rat tumor deoxycytidine kinase assessed as ratio of V0/V1 by [3H]deoxycytidine binding assay; in short: as §2
[3] = Maximum solubility of the compound; assay type: physicochemical

Chain of Deoxycytidine kinase (Rattus norvegicus) (P48769 whole entry): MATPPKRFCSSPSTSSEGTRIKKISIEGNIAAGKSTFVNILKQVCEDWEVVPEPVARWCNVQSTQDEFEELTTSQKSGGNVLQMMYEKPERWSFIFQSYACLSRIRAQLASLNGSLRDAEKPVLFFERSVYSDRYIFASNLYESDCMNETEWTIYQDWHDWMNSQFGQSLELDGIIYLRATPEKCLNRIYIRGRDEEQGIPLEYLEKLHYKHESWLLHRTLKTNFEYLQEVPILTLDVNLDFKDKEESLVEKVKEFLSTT
Chain of Deoxycytidine kinase (P48769 whole entry): as above

Q: For `Nc1ccn(CCCOc2ccccc2)c(=O)n1`, which IC [1] is on record?
A: The IC was 2.5 mM.

Q: What about the IC50 (Deoxycytidine kinase) of the same compound?
A: The IC50 was 2500 µM.

Q: What about the Ratio [2] of the same compound?
A: The Ratio was 2.

Q: For `Nc1cc(OCc2ccccc2)ncn1`, which inhibition [1] is on record?
A: Its inhibition is “inactive”.

Q: For `O=c1nc(NCc2ccccc2)cc[nH]1`, which inhibition [1] is on record?
A: Its inhibition is “inactive”.

Q: Which IC [1] does the source give for `CC(C)CCn1ccc(N)nc1=O` here?
A: Its IC is 5 mM.

Q: And the IC50 (Deoxycytidine kinase)?
A: Its IC50 is 5000 µM.

Q: And the Ratio [2]?
A: Its Ratio is 2.

Q: With `COCCOc1nccc(N)n1` as the compound, how does the IC [1] read?
A: Its IC is 5 mM.

Q: What about the Ratio [2] of the same compound?
A: The Ratio was 1.

Q: For `Nc1ccnc(Sc2ccc3ccccc3c2)n1`, which IC50 (Deoxycytidine kinase) is on record?
A: Its IC50 is 500 µM.

Q: And the solubility [3]?
A: Its solubility is 500 µM (≈ 127 µg/mL).

Q: What about the Ratio [2] of the same compound?
A: Its Ratio is 2.

Q: For `Nc1nc(=O)[nH]cc1-c1ccc(Cl)c(Cl)c1`, which inhibition [1] is on record?
A: Its inhibition is “inactive”.

Q: Which inhibition [1] does the source give for `O=C(Nc1ccnc(=O)[nH]1)c1ccccc1` here?
A: The inhibition was “inactive”.

Q: What does the source list for `Nc1ccn(-c2cccc3ccccc23)c(=O)n1`?
A: IC50 (Deoxycytidine kinase): 1500 µM; solubility [3]: 500 µM (≈ 119 µg/mL); Ratio [2]: 1.4

Q: With `CCCn1ccc(N)nc1=O` as the compound, how does the IC [1] read?
A: Its IC is 5 mM.

Q: What about the IC50 (Deoxycytidine kinase) of the same compound?
A: Its IC50 is 12000 µM.

Q: What about the Ratio [2] of the same compound?
A: Its Ratio is 1.4.

Q: With `Nc1ccn(CCOc2ccccc2)c(=O)n1` as the compound, how does the IC [1] read?
A: The IC was 5 mM.

Q: And the IC50 (Deoxycytidine kinase)?
A: The IC50 was 6000 µM.

Q: And the Ratio [2]?
A: The Ratio was 1.8.

Q: With `Nc1ccnc(SCCCCc2ccccc2)n1` as the compound, how does the IC50 (Deoxycytidine kinase) read?
A: The IC50 was 1000 µM.

Q: And the solubility [3]?
A: The solubility was 500 µM (≈ 130 µg/mL).

Q: And the Ratio [2]?
A: The Ratio was 1.5.

Q: Which IC [1] does the source give for `CCCCCSc1nccc(N)n1` here?
A: Its IC is 2.6 mM.

Q: What about the IC50 (Deoxycytidine kinase) of the same compound?
A: Its IC50 is 2600 µM.

Q: What about the Ratio [2] of the same compound?
A: Its Ratio is 2.

Q: Which IC50 (Deoxycytidine kinase) does the source give for `Nc1ccnc(SCCCOc2ccccc2)n1` here?
A: The IC50 was 2000 µM.

Q: What about the solubility [3] of the same compound?
A: The solubility was 1000 µM (≈ 261 µg/mL).

Q: And the Ratio [2]?
A: The Ratio was 1.5.

Q: Which IC50 (Deoxycytidine kinase) does the source give for `Nc1ccnc(SCc2ccc(Cl)cc2)n1` here?
A: The IC50 was 1000 µM.

Q: What about the solubility [3] of the same compound?
A: Its solubility is 1000 µM (≈ 252 µg/mL).

Q: And the Ratio [2]?
A: Its Ratio is 2.

Q: With `Nc1cc(NCc2ccccc2)[nH]c(=O)n1` as the compound, how does the inhibition [1] read?
A: The inhibition was “inactive”.

Q: For `CS(=O)(=O)c1nc(N)cc(OCc2ccccc2)n1`, which inhibition [1] is on record?
A: The inhibition was “inactive”.

Q: With `CSc1nc(N)cc(OCc2ccccc2)n1` as the compound, how does the inhibition [1] read?
A: The inhibition was “inactive”.

Q: For `Nc1ccnc(Oc2ccc(Cl)cc2)n1`, which IC [1] is on record?
A: Its IC is 5 mM.

Q: And the IC50 (Deoxycytidine kinase)?
A: Its IC50 is 5000 µM.

Q: And the Ratio [2]?
A: Its Ratio is 2.

Q: With `Nc1cc(OCc2ccccc2)[nH]c(=O)n1` as the compound, how does the inhibition [1] read?
A: Its inhibition is “inactive”.

Q: Which results are given for `Nc1cc[nH]c(=O)n1`?
A: IC [1]: 10 mM; Ratio [2]: 1

Q: Which inhibition [1] does the source give for `CCCCNc1cc(N)nc(=O)[nH]1` here?
A: The inhibition was “inactive”.

Q: Which inhibition [1] does the source give for `Nc1cc(Nc2ccccc2)[nH]c(=O)n1` here?
A: Its inhibition is “inactive”.

Q: For `COc1ccc(-c2c[nH]c(=O)nc2N)cc1`, which inhibition [1] is on record?
A: Its inhibition is “inactive”.

Q: What does the source list for `Nc1ccnc(OCc2ccccc2)n1`?
A: IC [1]: 7.5 mM; IC50 (Deoxycytidine kinase): 6000 µM; Ratio [2]: 2.4

Q: With `Nc1ccnc(SCc2ccccc2)n1` as the compound, how does the IC [1] read?
A: Its IC is 4 mM.

Q: What about the IC50 (Deoxycytidine kinase) of the same compound?
A: The IC50 was 2800 µM.

Q: And the Ratio [2]?
A: The Ratio was 2.8.

Q: For `CCCOc1nccc(N)n1`, which IC [1] is on record?
A: Its IC is 5 mM.

Q: And the Ratio [2]?
A: Its Ratio is 1.

Q: Which inhibition [1] does the source give for `CCCCCNc1cc[nH]c(=O)n1` here?
A: The inhibition was “inactive”.

Q: For `CCCCCCCCOc1nccc(N)n1`, which IC50 (Deoxycytidine kinase) is on record?
A: Its IC50 is 1000 µM.

Q: And the solubility [3]?
A: Its solubility is 250 µM (≈ 55.8 µg/mL).

Q: What about the Ratio [2] of the same compound?
A: Its Ratio is 1.5.

Q: What does the source list for `Nc1ccn(Cc2ccccc2)c(=O)n1`?
A: IC50 (Deoxycytidine kinase): 12000 µM; solubility [3]: 2500 µM (≈ 503 µg/mL); Ratio [2]: 1.4

Q: For `Oc1nccc(Nc2ccccc2)n1`, which inhibition [1] is on record?
A: The inhibition was “inactive”.

Q: With `Nc1ccn(CCCCc2ccccc2)c(=O)n1` as the compound, how does the IC50 (Deoxycytidine kinase) read?
A: The IC50 was 1000 µM.

Q: And the solubility [3]?
A: The solubility was 1000 µM (≈ 243 µg/mL).

Q: What about the Ratio [2] of the same compound?
A: The Ratio was 2.

Q: For `CC(=O)Nc1cc[nH]c(=O)n1`, which inhibition [1] is on record?
A: The inhibition was “inactive”.

Q: Which results are given for `CCCCCOc1nccc(N)n1`?
A: IC [1]: 10 mM; IC50 (Deoxycytidine kinase): 7000 µM; Ratio [2]: 3.6
